# Test results published in ChEMBL document CHEMBL3627612, “Hirsutinolide Series Inhibit Stat3 Activity, Alter GCN1, MAP1B, Hsp105, G6PD, Vimentin, TrxR1, and Importin α-2 Expression, and Induce Antitumor Effects against Human Glioma” (J Med Chem, 2015).
# The source made the active and inactive calls. No cut-off for these calls is given here.
# How the values were obtained:
# MCF7 = test: Antiproliferative activity against human MCF7 cells for 72 hrs by cyquant assay; format: functional, cell-based; settings: MCF7, 72 h
# Outline: (§1)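 CyQuant proliferation assay after 72 h compound exposure of cultured cells; relative viability normalized to DMSO-treated control; IC50 values derived. Glioma lines grown in RPMI or DMEM with 10% FBS and 1% nonessential amino acids.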
# [1] = molecular target: T1, Signal transducer and activator of transcription 3 (Homo sapiens, UniProt P40763); test: Binding affinity to Stat3 (unknown origin) by NMR analysis
# MDA-MB-231 [2] = test: Antiproliferative activity against human MDA-MB-231 cells for 72 hrs by cyquant assay; format: functional, cell-based; settings: MDA-MB-231, 72 h; outline: as §1
# MDA-MB-231 [3] = test: Antiproliferative activity against human MDA-MB-231 cells at 5 uM for 72 hrs by cyquant assay; format: functional, cell-based
# [4] = Cytotoxicity against mouse NIH/3T3 cells at 5uM after 72 hrs by cyquant cells; format: cell-based; settings: nih3t3, 72 h; outline: as §1
# [5] = molecular target: T2, Signal transducer and activator of transcription 1 (Mus musculus) (UniProt P42225); test: Inhibition of Stat1 dimer DNA binding activity in EGF-stimulated mouse NIH3T3 nuclear extract expressing human EGFR at 5 uM preincubated for 30 mins followed by addition of radiolabeled probe hSIE for 30 mins by EMSA
# T2 sequence (whole entry): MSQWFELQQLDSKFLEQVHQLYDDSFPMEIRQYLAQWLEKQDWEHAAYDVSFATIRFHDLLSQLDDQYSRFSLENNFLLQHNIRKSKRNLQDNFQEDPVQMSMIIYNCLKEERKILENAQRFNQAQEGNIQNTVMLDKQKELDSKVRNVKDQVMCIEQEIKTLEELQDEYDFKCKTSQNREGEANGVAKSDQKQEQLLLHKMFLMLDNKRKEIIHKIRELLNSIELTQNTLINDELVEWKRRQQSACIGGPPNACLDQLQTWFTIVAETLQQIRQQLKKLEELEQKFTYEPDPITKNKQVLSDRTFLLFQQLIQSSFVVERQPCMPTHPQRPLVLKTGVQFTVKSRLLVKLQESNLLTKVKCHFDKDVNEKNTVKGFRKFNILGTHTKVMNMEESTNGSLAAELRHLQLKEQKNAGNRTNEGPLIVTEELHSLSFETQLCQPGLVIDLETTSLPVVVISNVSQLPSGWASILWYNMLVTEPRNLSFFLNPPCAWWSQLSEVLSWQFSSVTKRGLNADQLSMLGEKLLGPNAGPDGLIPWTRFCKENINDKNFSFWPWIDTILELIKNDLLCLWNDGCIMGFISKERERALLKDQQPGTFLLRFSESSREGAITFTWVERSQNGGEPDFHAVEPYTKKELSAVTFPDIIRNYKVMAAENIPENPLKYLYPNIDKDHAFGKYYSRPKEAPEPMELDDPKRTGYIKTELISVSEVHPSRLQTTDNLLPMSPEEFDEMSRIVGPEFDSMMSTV
# SF-295 = test: Antiproliferative activity against human SF295 cells at 5 uM for 72 hrs by cyquant assay; format: functional, cell-based
# [6] = Antiproliferative activity against human U373MG cells for 72 hrs by cyquant assay; format: functional, cell-based, U-373MG ATCC; settings: U373 MG; outline: as §1
# U-251 = test: Antiproliferative activity against human U251MG cells at 5 uM for 72 hrs by cyquant assay; format: functional; outline: as §1
# [7] = molecular target: T1, Signal transducer and activator of transcription 3; test: Inhibition of Stat3 activity in human U251MG cells assessed as phosphorylated Stat3 level at 5 uM by immunoblot analysis; format: cell-based; settings: U-251, TDE = time-dependent effect
# [8] = Cytotoxicity against mouse NIH/3T3 cells after 72 hrs by cyquant cells; format: cell-based; settings: NIH3T3, 72 h; outline: as §1
# [9] = Antiproliferative activity against human U251MG cells for 72 hrs by cyquant assay; format: functional, cell-based; settings: U-251, 72 h; outline: as §1
# NIH3T3 = test: Inhibition of Stat5 dimer DNA binding activity in EGF-stimulated mouse NIH3T3 nuclear extract expressing human EGFR at 5 uM preincubated for 30 mins followed by addition of radiolabeled probe MGFe for 30 mins by EMSA; format: cell-free
# [10] = Antiproliferative activity against human SF295 cells for 72 hrs by cyquant assay; format: functional, cell-based; settings: SF-295, 72 h; outline: as §1
# [11] = molecular target: Signal transducer and activator of transcription 3 (Mus musculus) (UniProt P42227); test: Inhibition of Stat3 dimer DNA binding activity in mouse NIH3T3/vSrc nuclear extract at 5 uM preincubated for 30 mins followed by addition of radiolabeled probe hSIE for 30 mins by EMSA
# [12] = molecular target: T1, Signal transducer and activator of transcription 3; test: Inhibition of Stat3 activity in human U251MG cells assessed as phosphorylated Stat3 level at 5 uM after 0.5 to 24 hrs by immunoblot analysis; format: cell-based; settings: U-251
# Outline: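 U251MG cells treated with 5 μM compound for 0–24 h, or with 0–5 μM for 2 h. Whole-cell lysates immunoblotted for pStat3, Stat3, GAPDH. Control was 0.025% DMSO-treated cells.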
# [13] = molecular target: Signal transducer and activator of transcription 3 (Mus musculus) (UniProt P42227); test: Inhibition of Stat3 dimer DNA binding activity in EGF-stimulated mouse NIH3T3 nuclear extract expressing human EGFR assessed as residual activity at 5 uM preincubated for 30 mins followed by addition of radiolabeled probe hSIE for 30 mins by EMSA
# [14] = molecular target: Signal transducer and activator of transcription 1/ 3 (Mus musculus) (UniProt P42227+P42225); test: Inhibition of Stat1:Stat3 dimer DNA binding activity in EGF-stimulated mouse NIH3T3 nuclear extract expressing human EGFR assessed as residual activity at 5 uM preincubated for 30 mins followed by addition of radiolabeled probe hSIE for 30 mins by EMSA; format: cell-free
# [15] = molecular target: T2, Signal transducer and activator of transcription 1 (Mus musculus); test: Inhibition of Stat1 dimer DNA binding activity in EGF-stimulated mouse NIH3T3 nuclear extract expressing human EGFR assessed as residual activity at 5 uM preincubated for 30 mins followed by addition of radiolabeled probe hSIE for 30 mins by EMSA
# T1 sequence (P40763 whole entry): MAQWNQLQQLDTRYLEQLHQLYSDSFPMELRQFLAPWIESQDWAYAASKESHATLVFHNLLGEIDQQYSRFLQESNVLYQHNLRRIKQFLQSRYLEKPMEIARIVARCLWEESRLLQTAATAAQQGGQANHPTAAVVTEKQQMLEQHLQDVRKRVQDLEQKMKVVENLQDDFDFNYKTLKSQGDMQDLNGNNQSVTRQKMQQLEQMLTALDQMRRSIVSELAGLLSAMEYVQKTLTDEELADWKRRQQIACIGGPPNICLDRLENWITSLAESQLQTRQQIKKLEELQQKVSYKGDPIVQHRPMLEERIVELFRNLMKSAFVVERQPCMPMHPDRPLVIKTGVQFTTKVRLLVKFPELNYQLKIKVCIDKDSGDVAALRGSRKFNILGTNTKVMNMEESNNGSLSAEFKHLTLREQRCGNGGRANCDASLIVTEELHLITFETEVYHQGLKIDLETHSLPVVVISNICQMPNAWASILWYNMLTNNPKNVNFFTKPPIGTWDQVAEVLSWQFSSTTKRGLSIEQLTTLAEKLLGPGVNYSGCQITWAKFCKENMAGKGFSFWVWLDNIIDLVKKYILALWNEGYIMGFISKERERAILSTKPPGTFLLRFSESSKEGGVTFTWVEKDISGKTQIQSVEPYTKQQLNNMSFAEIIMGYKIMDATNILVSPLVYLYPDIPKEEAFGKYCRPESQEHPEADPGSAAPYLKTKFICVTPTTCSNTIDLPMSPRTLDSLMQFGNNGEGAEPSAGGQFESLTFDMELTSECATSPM
# Chain of Signal transducer and activator of transcription 3 (Mus musculus) (P42227 whole entry): as the sequence (P40763 whole entry) above, with E760D counted along it
IC50 (MCF7) [µM],Activity [1],IC50 (MDA-MB-231 [2]) [µM],inhibition [5],inhibition [7],inhibition (NIH3T3),inhibition [11],inhibition [12],Activity [13] [%],Activity [14] [%],Activity [15] [%],SMILES,inhibition (MDA-MB-231 [3]),Activity [4],inhibition (SF-295),IC50 [6] [µM],inhibition (U-251),IC50 [8] [µM],IC50 [9] [µM],IC50 [10] [µM]
7.7,Dose-dependent effect,5.2,inactive,tde,inactive,Active,–,–,–,–,C=C(C)C(=O)O[C@H]1C[C@@H](C)[C@]2(O)CC[C@](C)(/C=C3/OC(=O)C(COC(C)=O)=C31)O2,Active,Toxic,Active,8.3,Active,7.1,2.6,9.1
–,–,–,inactive,–,inactive,Active,Active,63,71,61,C/C=C(/C)C(=O)O[C@H]1C[C@@H](C)[C@]2(O)CC[C@](C)(/C=C3/OC(=O)C(CO)=C31)O2,inactive,Non-toxic,inactive,–,Active,–,–,–
–,–,–,–,–,–,Active,Active,–,–,–,CCC(C)C(=O)OCC1=C2/C(=C\[C@@]3(C)CC[C@](O)(O3)[C@H](C)C[C@@H]2O)OC1=O (stereo partly drawn),–,–,–,–,–,–,–,–
